Laboratory results from ChEMBL document CHEMBL1154950, “Biochemical analysis of cellular target of S-trityl-L-cysteine derivatives using affinity matrix” (Bioorg Med Chem Lett, 2010).
Calls of active or inactive are those of the source. No cut-off for these calls is given here.

Tests used:
Type in all cases: cell-based
Settings in all cases: HCT-116
[1] = biological target: T1, Kinesin-like protein KIF11 (Homo sapiens) (UniProt P52732); assay: Competitive inhibition of affinity bead (R)-2-Amino-N-{2-[2-(2-amino-ethoxy)-ethoxy]-ethyl}-3-[(4-methoxy-phenyl)-diphenyl-methylsulfanyl]-propionamide binding to KSP in human HCT116 cells at 10 umol/L pretreated for 3 hrs by Western blot analysis
T1 sequence (whole entry): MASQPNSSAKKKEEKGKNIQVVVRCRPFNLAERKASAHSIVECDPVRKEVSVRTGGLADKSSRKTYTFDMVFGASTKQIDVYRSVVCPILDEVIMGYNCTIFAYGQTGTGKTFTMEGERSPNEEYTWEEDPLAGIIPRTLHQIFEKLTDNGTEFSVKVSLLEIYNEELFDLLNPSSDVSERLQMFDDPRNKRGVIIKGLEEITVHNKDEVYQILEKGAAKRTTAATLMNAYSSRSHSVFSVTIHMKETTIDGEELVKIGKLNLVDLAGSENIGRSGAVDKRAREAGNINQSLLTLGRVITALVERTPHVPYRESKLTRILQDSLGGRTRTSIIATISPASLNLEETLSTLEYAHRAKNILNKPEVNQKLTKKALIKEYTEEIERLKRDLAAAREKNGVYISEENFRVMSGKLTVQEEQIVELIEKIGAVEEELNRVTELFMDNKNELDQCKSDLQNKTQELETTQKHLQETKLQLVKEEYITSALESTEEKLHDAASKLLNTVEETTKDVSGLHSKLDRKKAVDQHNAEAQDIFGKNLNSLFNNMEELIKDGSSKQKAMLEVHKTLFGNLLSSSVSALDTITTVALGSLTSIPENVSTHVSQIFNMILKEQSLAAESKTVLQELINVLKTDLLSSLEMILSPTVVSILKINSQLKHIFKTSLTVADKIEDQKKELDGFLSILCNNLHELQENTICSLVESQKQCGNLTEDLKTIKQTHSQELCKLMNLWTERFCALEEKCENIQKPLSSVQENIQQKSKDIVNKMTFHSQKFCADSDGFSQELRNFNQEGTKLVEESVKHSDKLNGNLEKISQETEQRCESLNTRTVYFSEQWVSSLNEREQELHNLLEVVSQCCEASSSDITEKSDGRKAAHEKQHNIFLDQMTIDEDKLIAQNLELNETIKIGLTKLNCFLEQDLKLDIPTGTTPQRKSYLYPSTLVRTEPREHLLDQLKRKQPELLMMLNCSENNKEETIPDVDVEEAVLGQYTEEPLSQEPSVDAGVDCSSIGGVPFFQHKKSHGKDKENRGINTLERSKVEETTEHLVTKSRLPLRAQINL

[2] = biological target: T1, Kinesin-like protein KIF11 (Homo sapiens); assay: Competitive inhibition of affinity bead (R)-2-Amino-N-{2-[2-(2-amino-ethoxy)-ethoxy]-ethyl}-3-[(4-methoxy-phenyl)-diphenyl-methylsulfanyl]-propionamide binding to KSP in human HCT116 cells at >30 umol/L pretreated for 3 hrs by Western blot analysis
[3] = biological target: T1, Kinesin-like protein KIF11 (Homo sapiens); assay: Inhibition of affinity bead (R)-2-Amino-N-{2-[2-(2-amino-ethoxy)-ethoxy]-ethyl}-3-[(4-methoxy-phenyl)-diphenyl-methylsulfanyl]-propionamide binding to KSP in human HCT116 cells pretreated for 3 hrs by Western blot analysis
[4] = biological target: T1, Kinesin-like protein KIF11 (Homo sapiens); assay: Displacement of affinity bead (R)-2-Amino-N-{2-[2-(2-amino-ethoxy)-ethoxy]-ethyl}-3-[(4-methoxy-phenyl)-diphenyl-methylsulfanyl]-propionamide from KSP in human HCT116 cells after 2 hrs by Western blot analysis
Outline: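 This is a cell-free competition assay. Drug-immobilized or ethanolamine control beads were washed and resuspended in binding buffer containing DMSO or compound in DMSO. They were rotated for 2 h at 4 °C with 50 mg/mL BSA and 8 mg/mL HCT116 cytoplasmic extract (freeze–thaw lysate). Beads were washed three times, and KSP on the beads and in the supernatant was assessed by anti-KSP Western blot.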

In the case of `NS(=O)(=O)Nc1ccc(-c2ccc(C(F)(F)F)cn2)cc1`, the Activity [1] is reported as “inactive” and the Activity [2] is reported as “Active”.

`N[C@@H](CSC(c1ccccc1)c1ccccc1)C(=O)O` was tested, and the inhibition [3] was “inactive” and the Activity [4] was “inactive”.

For `N[C@@H](CSC(c1ccccc1)(c1ccccc1)c1ccc(C(F)(F)F)cc1)C(=O)O`, the inhibition [3] was “Active”, the Activity [4] was “Dose-dependent effect” and the Activity [1] was “Active”.

For `CC1(C)CC(=O)C2=C(C1)NC(=S)NC2c1cccc(O)c1` (stereo not drawn), the Activity [1] was “Active”.
